# Laboratory results published in publication PMC3087843 (Nature structural & molecular biology, 2011).
# Target: T1, human ERAP1 (Homo sapiens, UniProt Q9NZ08, G346D/G514D/K528R/Q730E)
# Test: Peptide trimming assay
# Format: biochemical
# Conditions: 150 μM peptide, 3.5 μg ml^–1 ERAP1, 37°C, 50 mM Tris-HCl pH 7.8, 0.25 g L^–1 BSA, C18 RP-HPLC (Fig. 4a)
# Procedure, shortened: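 Human ERAP1 (allelic variant) was baculovirus-expressed, Ni-NTA purified and treated with carboxypeptidase A at room temperature in PBS. Substrates were HPLC-purified synthetic peptides with mass confirmed by MS. Reactions were stopped with 0.6% (v/v) TFA, and the supernatant was run on C18 RP-HPLC with an acetonitrile gradient in 0.03% (v/v) TFA. Percent substrate cleaved was taken from integrated peak areas.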
# T1 sequence (Q9NZ08 whole entry G346D/G514D/K528R/Q730E): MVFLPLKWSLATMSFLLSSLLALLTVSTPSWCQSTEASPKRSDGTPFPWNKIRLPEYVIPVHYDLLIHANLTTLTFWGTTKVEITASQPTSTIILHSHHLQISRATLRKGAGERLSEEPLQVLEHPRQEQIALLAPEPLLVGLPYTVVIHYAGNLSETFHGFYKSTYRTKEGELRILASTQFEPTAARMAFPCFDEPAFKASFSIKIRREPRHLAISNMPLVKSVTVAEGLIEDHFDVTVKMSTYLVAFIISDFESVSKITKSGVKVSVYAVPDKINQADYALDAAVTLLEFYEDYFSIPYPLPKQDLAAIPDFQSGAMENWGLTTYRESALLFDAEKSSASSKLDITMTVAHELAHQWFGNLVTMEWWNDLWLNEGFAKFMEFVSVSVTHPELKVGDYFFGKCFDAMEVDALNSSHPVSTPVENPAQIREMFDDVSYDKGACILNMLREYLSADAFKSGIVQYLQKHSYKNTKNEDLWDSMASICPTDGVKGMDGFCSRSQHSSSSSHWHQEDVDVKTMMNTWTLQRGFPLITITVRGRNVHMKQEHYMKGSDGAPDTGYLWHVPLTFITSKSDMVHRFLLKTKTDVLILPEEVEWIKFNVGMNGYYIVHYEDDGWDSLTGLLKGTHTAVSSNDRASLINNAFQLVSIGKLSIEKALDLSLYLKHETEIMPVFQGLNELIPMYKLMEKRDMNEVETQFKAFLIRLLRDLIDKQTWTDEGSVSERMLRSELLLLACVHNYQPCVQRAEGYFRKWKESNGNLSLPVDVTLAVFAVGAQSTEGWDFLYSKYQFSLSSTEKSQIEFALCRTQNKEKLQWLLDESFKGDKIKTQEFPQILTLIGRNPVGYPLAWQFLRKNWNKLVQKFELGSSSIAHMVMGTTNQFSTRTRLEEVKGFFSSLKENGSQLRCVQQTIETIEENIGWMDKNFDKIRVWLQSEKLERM
row,Substance,ERAP1 processing of SIINFEKL length variants
1,QLESIINFEKL,processed efficiently
2,INFEKL,not processed appreciably
3,FEKL,not long enough to be processed efficiently
4,SIINFEKL [reference compound],not long enough to be processed efficiently

# Target: T1, human ERAP1
# Test: Activation of L-AMC hydrolysis by ERAP1 in the presence of peptides
# Format: biochemical
# Conditions: 100 μM L-AMC, 0–70 μM peptide, 0.87 μg ml^–1 ERAP1, 37°C (Fig. 6c,d)
row,Activation of ERAP1 hydrolysis of L-AMC by increasing peptide concentrations,Substance
1,did not activate,R(N-Me)VAEAAFAE
2,activated,LVAFKARAF [L-peptide]
3,activated,L(N-Me)VAFKARAF [L^Me]
